One series has as its target T1, Cytochrome P450 1A2 (Homo sapiens, UniProt P05177).
T1 sequence (P05177 whole entry): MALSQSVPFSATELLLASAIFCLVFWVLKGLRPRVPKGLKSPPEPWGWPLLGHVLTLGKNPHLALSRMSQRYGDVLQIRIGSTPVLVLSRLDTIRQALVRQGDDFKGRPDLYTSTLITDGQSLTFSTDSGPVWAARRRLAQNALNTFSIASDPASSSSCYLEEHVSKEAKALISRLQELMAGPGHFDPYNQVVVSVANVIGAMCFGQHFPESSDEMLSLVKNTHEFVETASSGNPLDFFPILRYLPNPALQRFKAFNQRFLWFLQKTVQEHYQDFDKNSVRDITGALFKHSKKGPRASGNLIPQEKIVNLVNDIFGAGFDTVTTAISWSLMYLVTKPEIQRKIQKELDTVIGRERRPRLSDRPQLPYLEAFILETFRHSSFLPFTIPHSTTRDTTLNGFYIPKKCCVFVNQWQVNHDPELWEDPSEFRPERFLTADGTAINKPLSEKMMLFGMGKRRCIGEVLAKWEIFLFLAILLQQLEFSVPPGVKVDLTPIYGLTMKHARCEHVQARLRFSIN
Put plainly: Inhibition of CYP1A2 (unknown origin). The series is classed as ADME.

The target in another series is Cytochrome P450 2C9 (Homo sapiens, UniProt P11712). Put plainly: Inhibition of CYP2C9 (unknown origin). Format: ADME.
Series [1] in a line: Metabolic stability in mouse liver microsomes assessed as drug metabolism after 15 mins at 1 uM. The series is classed as ADME, microsome. The settings on record: read-out: Drug metabolism. A digest of the protocol:
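Compound at 1µM incubated with liver microsomes of the stated species. Percent of compound metabolized after 15 min.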
For orientation: Liver microsomes are a subcellular fraction often used to study metabolism.

Another series deals with T2, Toll-like receptor 8 (Homo sapiens, UniProt Q9NR97).
T2 sequence (Q9NR97 whole entry): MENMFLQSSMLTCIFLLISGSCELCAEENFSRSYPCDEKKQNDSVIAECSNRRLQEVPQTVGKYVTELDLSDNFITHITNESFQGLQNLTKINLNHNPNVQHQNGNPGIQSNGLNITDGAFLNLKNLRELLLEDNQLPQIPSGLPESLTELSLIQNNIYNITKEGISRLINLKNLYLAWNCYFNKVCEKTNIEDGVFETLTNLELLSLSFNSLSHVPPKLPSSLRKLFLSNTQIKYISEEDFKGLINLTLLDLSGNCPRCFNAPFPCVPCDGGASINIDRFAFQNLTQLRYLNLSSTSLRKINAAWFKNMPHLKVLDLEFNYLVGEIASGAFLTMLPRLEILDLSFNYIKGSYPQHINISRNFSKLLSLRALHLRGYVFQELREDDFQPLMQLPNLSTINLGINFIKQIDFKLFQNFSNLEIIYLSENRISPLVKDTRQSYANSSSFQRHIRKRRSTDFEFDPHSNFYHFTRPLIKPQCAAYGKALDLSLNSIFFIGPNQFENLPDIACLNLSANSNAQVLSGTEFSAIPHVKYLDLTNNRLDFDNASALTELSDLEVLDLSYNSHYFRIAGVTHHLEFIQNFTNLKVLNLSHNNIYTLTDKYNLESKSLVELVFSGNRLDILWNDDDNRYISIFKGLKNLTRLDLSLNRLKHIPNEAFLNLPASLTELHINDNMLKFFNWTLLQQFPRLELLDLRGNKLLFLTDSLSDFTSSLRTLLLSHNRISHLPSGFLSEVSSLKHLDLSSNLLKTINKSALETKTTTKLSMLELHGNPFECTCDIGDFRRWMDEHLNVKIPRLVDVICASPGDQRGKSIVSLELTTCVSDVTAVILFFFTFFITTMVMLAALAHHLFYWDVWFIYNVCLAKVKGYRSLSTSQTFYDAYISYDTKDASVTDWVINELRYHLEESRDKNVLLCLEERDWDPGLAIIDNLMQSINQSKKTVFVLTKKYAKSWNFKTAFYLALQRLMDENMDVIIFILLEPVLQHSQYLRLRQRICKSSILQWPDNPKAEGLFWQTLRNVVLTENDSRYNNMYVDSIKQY
Put plainly: Agonist activity at human TLR8 expressed in HEK293 cells assessed as induction of receptor activation incubated for 6 hrs by NF-kappaB-luciferase reporter gene assay. The series is classed as cell-based. The settings on record: hek293, 6 h. A digest of the protocol:
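HEK293 cells transiently transfected overnight at 37°C with CMV-TLR8 plasmid (wild type or dLRR2 mutant) plus NFκB-luc reporter, then exposed to compound for 6 h at 37°C, 5% CO₂. Luciferase read-out. Quadruplicate dose-response. LEC is the concentration giving an effect at least two-fold above the assay SD, averaged over two or more independent experiments.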
(In general: In a reporter assay the amount or activity of a reporter protein is the signal.)

The nature of series [2]: Cytotoxic activity against HEK293 cells assessed as reduction in cell viability incubated for 6 hrs. The settings on record: human. The series is classed as cell-based. A digest of the protocol: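 HEK293 cells transfected with the CMV-TLR7 construct alone, treated with a compound dilution series for 6 h at 37°C, 5% CO₂. Viability read by ATP luminescence. Reported as CC50.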

Chain of Cytochrome P450 2C9 (P11712 whole entry): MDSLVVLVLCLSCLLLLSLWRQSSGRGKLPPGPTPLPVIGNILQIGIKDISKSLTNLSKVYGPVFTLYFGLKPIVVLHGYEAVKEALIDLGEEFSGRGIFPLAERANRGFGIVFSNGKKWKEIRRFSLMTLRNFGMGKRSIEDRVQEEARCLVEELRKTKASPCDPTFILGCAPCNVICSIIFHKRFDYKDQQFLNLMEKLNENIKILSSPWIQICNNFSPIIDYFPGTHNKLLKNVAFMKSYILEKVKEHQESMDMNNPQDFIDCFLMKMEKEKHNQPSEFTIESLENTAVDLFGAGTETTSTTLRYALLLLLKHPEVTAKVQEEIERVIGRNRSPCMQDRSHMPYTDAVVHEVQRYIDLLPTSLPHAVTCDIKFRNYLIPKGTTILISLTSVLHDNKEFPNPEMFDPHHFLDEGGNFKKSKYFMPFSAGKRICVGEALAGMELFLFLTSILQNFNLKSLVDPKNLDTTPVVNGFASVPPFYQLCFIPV

In general, IC50 refers to the midpoint of a concentration-inhibition curve. What is called CC50 is the concentration that lowers cell viability or growth by half. Regarding `CCCCNc1nc(N)nc2cccc(C(=O)N(C)Cc3ccccc3)c12`, the IC50 against Cytochrome P450 1A2 and on Cytochrome P450 2C9 was over 10 µM throughout. Further, in series [1], the metabolised at 0.25 h, 1 µM was determined as 99%. Moreover, at Toll-like receptor 8, the MEC was over 25 µM. Moreover, the cytotoxic concentration (CC50) at 6 h in series [2] was over 25 µM.

Turning to `CCCCNc1nc(N)nc2cccc(C(=O)NCc3ccccc3)c12`, the IC50 at Cytochrome P450 1A2 and against Cytochrome P450 2C9 was over 10 µM in each case. The metabolised at 0.25 h, 1 µM in series [1] is 92%. The MEC on Toll-like receptor 8 was 1.6 µM. The CC50 at 6 h in series [2] was over 25 µM.

Turning to `CCCCNc1nc(N)nc2cccc(C(=O)N[C@@H](C)c3ccccc3)c12`, the IC50 on Cytochrome P450 1A2 and against Cytochrome P450 2C9 was over 10 µM in each case. Moreover, the metabolised at 0.25 h, 1 µM in series [1] worked out at 68%. Moreover, the MEC on Toll-like receptor 8 was over 25 µM. In series [2], the 50% cytotoxic concentration (CC50) at 6 h was over 25 µM.

Consider `CCCCNc1nc(N)nc2cccc(OCc3ccccn3)c12`, for which the results for the half-maximal inhibitory concentration (IC50) at Cytochrome P450 1A2 and at Cytochrome P450 2C9 were 1.3 µM and over 10 µM, respectively. Also, in series [1], the metabolised at 0.25 h, 1 µM was 99%. Besides, the MEC at Toll-like receptor 8 came out at 18.5 µM. Also, in series [2], the CC50 at 6 h is over 25 µM.

On to `CCCCNc1nc(N)nc2cccc(OCc3nccc(OC)c3OC)c12`, for which the results for the IC50 against Cytochrome P450 1A2 and against Cytochrome P450 2C9 were 4.1 µM and over 10 µM, respectively. Further, in series [1], the metabolised at 0.25 h, 1 µM was 98%. In addition, the MEC at Toll-like receptor 8 is over 25 µM. Besides, the CC50 at 6 h in series [2] was 16 µM.

With `CCCCNc1nc(N)nc2cccc(OCc3cccnc3)c12`, the half-inhibitory concentration (IC50) against Cytochrome P450 1A2 is 0.9 µM; on Cytochrome P450 2C9, over 10 µM. Also, the metabolised at 0.25 h, 1 µM in series [1] came out at 99%. Besides, at Toll-like receptor 8, the MEC stood at 0.53 µM. The CC50 at 6 h in series [2] was over 25 µM.

For `CCCCNc1nc(N)nc2cccc(OCc3ccccc3)c12`, the IC50 against Cytochrome P450 1A2 was 0.3 µM; against Cytochrome P450 2C9 it was over 10 µM. In addition, in series [1], the metabolised at 0.25 h, 1 µM worked out at 97%. For the same molecule, the MEC on Toll-like receptor 8 amounted to 1.66 µM. In addition, the 50% cytotoxic concentration (CC50) at 6 h in series [2] worked out at 10 µM.

As for `CCCCNc1nc(N)nc2ccccc12`, the MEC on Toll-like receptor 8 was determined as 0.07 µM. The CC50 at 6 h in series [2] lay within 18 to 25 µM.

Regarding `CCCCNc1nc(N)nc2cccc(C(=O)NC(C)C)c12`, the IC50 against Cytochrome P450 1A2 and on Cytochrome P450 2C9 was over 10 µM throughout. The metabolised at 0.25 h, 1 µM in series [1] came to 45%. In addition, at Toll-like receptor 8, the MEC was determined as 15.55 µM. Moreover, the CC50 at 6 h in series [2] is over 25 µM.

With `CCCCNc1nc(N)nc2cccc(C(=O)N[C@H](C)c3ccccc3)c12`, the IC50 at Cytochrome P450 1A2 and against Cytochrome P450 2C9 was over 10 µM in each case. For the same molecule, the metabolised at 0.25 h, 1 µM in series [1] was 75%. In addition, the MEC on Toll-like receptor 8 is over 25 µM. For the same molecule, the CC50 at 6 h in series [2] is over 25 µM.

For the molecule `CCCCNc1nc(N)nc2cccc(OCc3ccccc3OC)c12`, the IC50 on Cytochrome P450 1A2 is 2.9 µM; at Cytochrome P450 2C9, over 10 µM. In series [1], the metabolised at 0.25 h, 1 µM is 98%. At Toll-like receptor 8, the MEC was over 25 µM. Moreover, in series [2], the CC50 at 6 h was over 25 µM.

Take `CCCCNc1nc(N)nc2cccc(OCc3ccc(CO)cc3OC)c12`: the IC50 is over 10 µM against Cytochrome P450 1A2 and 5 µM on Cytochrome P450 2C9. Besides, the metabolised at 0.25 h, 1 µM in series [1] is 98%. Also, on Toll-like receptor 8, the MEC was over 25 µM. For the same molecule, in series [2], the CC50 at 6 h came to 16 µM.

For `CCCCNc1nc(N)nc2cccc(C(=O)NC)c12`, the results for the IC50 at Cytochrome P450 1A2 and on Cytochrome P450 2C9 were over 10 µM and 8 µM, respectively. Also, in series [1], the metabolised at 0.25 h, 1 µM was determined as 90%. In addition, at Toll-like receptor 8, the MEC was found to be 0.39 µM. Also, in series [2], the CC50 at 6 h is over 25 µM.

For the origin of these results see ChEMBL document CHEMBL4184225, “Discovery of selective 2,4-diaminoquinazoline toll-like receptor 7 (TLR 7) agonists” (Bioorg Med Chem Lett, 2018).
